Shown are actives, neighbours in structure and some others; about 4.3% of the full set was active somewhere.
TAAR1 antag – human TAAR1 antagonists, primary screen, Fluo-8 calcium fluorescence, CHO RD-HGA16 cells; antagonist; inhibition, % at 3 µM; actives 1.5% (n = 360,000);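 active = inhibition above a per-plate cutoff, the mean inhibition of test compounds on that plate plus 3 SD, cut at about 49% in these data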;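 also: 0% = DMSO plus EC80 beta-PEA response and 100% = DMSO alone without agonist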
Target sequence (Q96RJ0 whole entry, looked up): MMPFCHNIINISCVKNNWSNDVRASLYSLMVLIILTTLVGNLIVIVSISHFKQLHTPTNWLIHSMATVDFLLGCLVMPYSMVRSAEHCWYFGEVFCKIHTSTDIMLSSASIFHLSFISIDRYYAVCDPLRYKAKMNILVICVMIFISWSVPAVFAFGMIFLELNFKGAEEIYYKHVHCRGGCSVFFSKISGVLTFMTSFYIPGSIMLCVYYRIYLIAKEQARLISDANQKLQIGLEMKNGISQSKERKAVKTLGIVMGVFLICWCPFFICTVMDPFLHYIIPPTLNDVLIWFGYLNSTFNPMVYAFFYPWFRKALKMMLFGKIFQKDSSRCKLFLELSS
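Test system – hTAAR1-expressing CHO RD-HGA16 cells, Gα16-coupled · Also added – β-PEA at EC80 concentration, post-compound challenge · Compound – 3 µM, single point · Incubation – dye loading 75 min at 37 °C, then 30 min room temperature · Measured by – Fluo-8 intracellular calcium dye fluorescence, real-time kinetic reads · Benchmarks – vehicle and agonist controls · Replicates – singlicate, one well per test compound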
CHO parental Ca – ATP-evoked calcium signal inhibitors, parental CHO, primary screen, counter-screen for OX1R antagonist project, cell-based, fluorescence, Fluo-8 calcium dye; actives 0.63% (n = 330,000); AID 463079, 2010; inhibition, % at 5.6 µM; parental CHO-K1, ATP-induced calcium, Fluo-8 fluorescence;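 active = inhibition above that plate's mean sample inhibition plus 3 SD, cut at about 26% in these data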;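 also: 0% = ATP-challenged DMSO wells and 100% = DMSO wells without ATP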
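material = parental CHO cells | also added = ATP as calcium-mobilizing challenge | dosing = single point at 5.6 µM | detection = intracellular calcium via Fluo-8 no-wash fluorescent dye | read-out = % inhibition | benchmarks = low control ATP plus DMSO, high control DMSO only | repeats = one well per compound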
OX1R antag-1 – OX1R (HCRTR1) antagonists, primary screen, fluorescence, CHO/OX1R cells, Fluo-8 calcium, orexin A | Orexin/Hypocretin receptor type 1 (Homo sapiens), O43613 | Fluo-8 calcium fluorescence | inhibition, % at 5 µM | actives 0.43% (n = 330,000) | AID 434989, 2010;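 active = inhibition above its plate's threshold, mean inhibition of all tested compounds on the plate plus 3 SD, cut at about 37% in these data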;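 also: 0% = orexin A challenge wells and 100% = SB-334867-A antagonist wells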
OX1R antag-2 – antagonists of human orexin 1 receptor (OX1R). Orexin/Hypocretin receptor type 1 (Homo sapiens), O43613. inhibition, % at 6.6 µM. actives 1.8% (n = 330,000). OX1R-expressing cells, FRET antagonist read-out; in the data active = inhibition mostly above about 38%, no sharp cut-off; inactive = mostly below about 40%;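 also: 0% = agonist challenge alone and 100% = reference antagonist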
TAAR1 agonist – human TAAR1 agonists, primary screen, Fluo-8 calcium fluorescence, CHO RD-HGA16 cells; Trace amine-associated receptor 1 (Homo sapiens), Q96RJ0; vehicle wells 0%, saturating PEA agonist 100%; activation, % at 3 µM; actives 0.99% (n = 360,000);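 active = activation above the mean activation of all test compounds in the run plus 3 SD, cut at about 38% in these data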
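Test system: RD-HGA16 (CHO) cells co-expressing Gα16 and hTAAR1 / Benchmarks: DMSO vehicle as 0%, PEA at EC100 as 100% / Repeats: no replicates (n 1) / Measure: % activation from peak over basal fluorescence ratio, DMSO-to-PEA scaled / Timing: 17-24 h plating, Fluo-8 75 min 37 °C, 30 min RT / Technique: kinetic Fluo-8 calcium fluorescence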
GalR3 antag – GalR3 antagonists in HEK293 cells, primary screen, cell-based, fluorescence readout. inhibition, % at 3 µM. AID 651719, 2012. HEK293 GalR3-CNG cAMP membrane potential fluorescence; galR3 body fused to GalR1 C-terminus. Galanin receptor type 3 (Homo sapiens), O60755. actives 0.44% (n = 360,000);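 active = inhibition above the screen-wide average plus 3 SD, cut at about 13% in these data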;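 also: forskolin and galanin both at EC90 stimulate the cells; cAMP rise reported by CNG channel membrane potential dye signal; 0% = forskolin plus galanin with DMSO and 100% = forskolin alone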
GalR3 antag conf – GalR3 antagonist hit confirmation, cell-based, fluorescence, triplicate; shares compounds with GalR3 antag; HEK293 GalR3 CNG cAMP biosensor, membrane potential fluorescence; galR3 fused to GalR1 carboxy tail; challenged with forskolin and galanin at EC90; inhibition, % at 3 µM; actives 59% (n = 1,600);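 active = inhibition above the primary screen's cutoff, the mean inhibition of all screened compounds plus 3 SD, cut at about 13% in these data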;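 also: 0% = forskolin plus galanin and 100% = forskolin alone with DMSO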
CNG parental – nonspecific cAMP agonists in parental HEK-CNG cells, counter-screen for GalR3 antagonist project, cell-based, fluorescence, high throughput | shares compounds with GalR3 antag | HEK293-CNG parental cells, cAMP membrane potential fluorescence; normalised: DMSO wells 0%, forskolin wells 100% | activation, % at 3 µM | actives 10% (n = 1,600) | AID 652268, 2013; in the data active = activation above about 1.3%
* marks the source's active call; other numbers are inactive results; · = no result given.

SMILES | TAAR1 antag | CHO parental Ca | OX1R antag-1 | OX1R antag-2 | TAAR1 agonist | GalR3 antag | GalR3 antag conf | CNG parental
N=C1/C(=C\c2ccc(-c3cccc(Cl)c3)o2)C(=O)N=C2SC=C(c3ccccc3)N12 | 6 | -5 | -6 | 12 | 0 | -1 | · | ·
CCO[C@@H]1OC(C(=O)NCc2ccccc2)=C[C@H](C2CCCCC2)[C@H]1CCCO | -4 | -22 | -19 | 11 | 4 | -7 | · | ·
O=C(CC1SC(=O)N(c2ccccc2)C1=O)Nc1cccc2ccccc12 (configuration not stated) | -6 | -14 | -14 | 4 | 0 | -2 | · | ·
O=C(Nc1ccncc1)c1ccc(-c2ccccc2)cc1 | 16 | 58* | 47* | 46 | 8 | · | 56* | -1
NC(=O)c1c(-c2ccc(Cl)cc2Cl)csc1NC(=O)Cc1ccccc1 | 35 | 56* | 9 | 58* | 3 | 95* | 113* | -1
CCn1nnnc1SCC(=O)Nc1ccc(F)cc1 | -10 | 12 | 1 | 14 | 2 | 14* | 71* | 0
CCN(C(=O)COC(=O)CCCOc1ccccc1)c1c(N)n(Cc2ccccc2)c(=O)[nH]c1=O | -13 | -5 | -2 | 11 | 0 | -5 | · | ·
COc1ccc(N2C(=O)CC(NCc3ccc(F)cc3)C2=O)cc1 (configuration not stated) | -21 | -3 | -20 | 7 | -1 | 15* | 14* | 0
CCOc1ccc(NC(=O)CNC(=O)c2nn(-c3ccc(OC)c(OC)c3)c(=O)c3ccccc23)cc1 | 46 | -7 | -27 | 10 | 21 | -2 | · | ·
O=C(O)Cc1csc(-c2cccc(F)c2)n1 | 10 | 6 | 3 | 13 | 3 | · | 0 | 0
CC(C)[C@H](NC(=O)c1c(F)cccc1F)C(=O)N1CCN(c2ccc(F)cc2)CC1 | -14 | -30 | -9 | 6 | 2 | 13* | 4 | 0
COC(=O)c1cc2c(C)cc3ccc(C)cn3c-2c1C(=O)OC | -5 | -25 | -14 | 65 | 4 | -5 | · | ·
c1ccc2c(Nc3nc(N4CCOCC4)c4ccccc4n3)cccc2c1 | 9 | -19 | -25 | 10 | 10 | -2 | · | ·
CC(=O)n1cc([C@@H]2C=C(C(=O)N3CCN(C)CC3)O[C@H](OCc3ccc(CO)cc3)C2)c2ccccc21 | 14 | 5 | -26 | 18 | 11 | -6 | · | ·
COc1ccc(C(=O)Nc2cc3c4c(c2)CC(=O)N4CCC3)cc1 | 20 | -8 | -15 | 14 | 2 | -3 | · | ·
CN(CC(=O)Nc1ccc(F)c(F)c1F)C(=O)Cc1ccc2c(c1)OCCO2 | 14 | -9 | -10 | 12 | 2 | 0 | · | ·
CC(=O)c1ccc(NC(=O)N2CCc3ccccc3C2)cc1 | 21 | -8 | -26 | 3 | 14 | 0 | · | ·
CCN(CC)c1ccc(/C=C(/C#N)C(=O)NC(C)C)o1 | -2 | 6 | 0 | 46 | 11 | 13* | -2 | 0
